In brackets after ≈: the same amount, converted by molar mass.
Columns and labels:
Micrococcus luteus [1] = test: Antibacterial activity against Sarcina lutea ATCC 934 by macrotube dilution method; format: functional
Summary of the method: (§1)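 Macrotube twofold dilution following CLSI guidelines, with 15 tubes per organism. Tube 1 held 2 mg compound in 2.0 mL DMF and tubes 2–14 held 1.0 mL broth; 1.0 mL was carried serially, and tube 15 was the control. Colonies were suspended in 5.0 mL broth, then 0.2 mL was diluted into 40 mL, and 1.0 mL was added per tube. Bacteria were grown in nutrient broth at 37 °C overnight; fungi in Czapek's Dox at 30 °C for 72 h.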

Staphylococcus aureus [2] = test: Antibacterial activity against Staphylococcus aureus NCTC 7447 by macrotube dilution method; format: functional; summary of the method: as §1
Aspergillus flavus [3] = test: Antifungal activity against Aspergillus flavus at 5 mg/ml by agar disc diffusion method; format: functional; conditions: read-out: DIZ
Candida albicans [4] = test: Fungicidal activity against Candida albicans IMRU 3669 by broth microtiter MIC test; format: functional
Staphylococcus aureus [5] = test: Bactericidal activity against Staphylococcus aureus NCTC 7447 by broth microtiter MIC test; format: functional
Escherichia coli [6] = test: Bactericidal activity against Escherichia coli NCTC 10416 by broth microtiter MIC test; format: functional
Escherichia coli [7] = test: Antibacterial activity against Escherichia coli NCTC 10416 at 5 mg/ml after 24 hrs by agar disc diffusion method; format: functional; conditions: NCTC 10416, 24 h, read-out: DIZ
Summary of the method: (§2)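 Agar well-diffusion using 1 cm wells, each loaded with 100 of compound solution (5 mg/mL in DMF). Bacteria were maintained on nutrient agar and plated as a standard suspension. Plates were incubated 24 h at 35 °C, and inhibition zone diameters were measured.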

Candida albicans [8] = test: Antifungal activity against Candida albicans IMRU 3669 at 5 mg/ml by agar disc diffusion method; format: functional; conditions: read-out: DIZ
Micrococcus luteus [9] = test: Bactericidal activity against Sarcina lutea ATCC 934 by broth microtiter MIC test; format: functional
Aspergillus flavus [10] = test: Antifungal activity against Aspergillus flavus after 72 hrs by macrotube dilution method; format: functional; summary of the method: as §1
Staphylococcus aureus [11] = test: Antibacterial activity against Staphylococcus aureus NCTC 7447 at 5 mg/ml after 24 hrs by agar disc diffusion method; format: functional; conditions: NCTC 7447, 24 h, read-out: DIZ; summary of the method: as §2
[12] = Antitumor activity against mouse EAC cells assessed as inhibition of cell viability at 100 ug/ml by Trypan blue assay; format: functional; conditions: Ehrlich
Summary of the method: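 EAC cells were taken by needle aspiration of ascitic fluid from preinoculated mice and diluted 1:10 in saline. Then 0.1 mL of cell suspension, 0.8 mL RPMI 1640 and 0.1 mL compound were incubated 2 h at 37 °C. Dead cells were counted by trypan blue exclusion, and % non-viable = non-viable/total cells × 100.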

Escherichia coli [13] = test: Antibacterial activity against Escherichia coli NCTC 10416 by macrotube dilution method; format: functional; summary of the method: as §1
Micrococcus luteus [14] = test: Antibacterial activity against Sarcina lutea ATCC 934 at 5 mg/ml after 24 hrs by agar disc diffusion method; format: functional; conditions: ATCC 934, 24 h, read-out: DIZ; summary of the method: as §2
Bacillus subtilis [15] = test: Antibacterial activity against Bacillus subtilis NCTC 1040 at 5 mg/ml after 24 hrs by agar disc diffusion method; format: functional; conditions: NCTC 1040, 24 h, read-out: DIZ; summary of the method: as §2
Bacillus subtilis [16] = test: Bactericidal activity against Bacillus subtilis NCTC 1040 by broth microtiter MIC test; format: functional
Candida albicans [17] = test: Antifungal activity against Candida albicans IMRU 3669 after 72 hrs by macrotube dilution method; format: functional; conditions: IMRU 3669, 72 h; summary of the method: as §1
Bacillus subtilis [18] = test: Antibacterial activity against Bacillus subtilis NCTC 1040 by macrotube dilution method; format: functional; summary of the method: as §1
Aspergillus flavus [19] = test: Fungicidal activity against Aspergillus flavus by broth microtiter MIC test; format: functional
HCT-116 [20] = test: Cytotoxicity against human HCT116 cells assessed as surviving fraction at 50 ug/ml after 48 hrs by SRB assay relative to control; format: functional
Summary of the method: (§3)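 SRB assay per Skehan: compounds at 5.0, 12.5, 25 and 50 were added to cell monolayers in triplicate wells per dose for 48 h at 37 °C, 5% CO2. Cells were then fixed and stained with SRB, excess stain was removed with acetic acid, and bound dye was recovered in Tris EDTA. Surviving fraction was plotted against concentration, and IC50 was read from the dose–response curves.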

HepG2 [21] = test: Cytotoxicity against human HepG2 cells after 48 hrs by SRB assay; format: functional, cell-based; conditions: HepG2, 48 h; summary of the method: as §3
MCF7 [22] = test: Cytotoxicity against human MCF7 cells assessed as surviving fraction at 25 ug/ml after 48 hrs by SRB assay relative to control; format: functional; summary of the method: as §3
HEp-2 [23] = test: Cytotoxicity against human Hep2 cells after 48 hrs by SRB assay; format: functional, cell-based; conditions: HEp-2, 48 h; summary of the method: as §3
HeLa [24] = test: Cytotoxicity against human HeLa cells assessed as surviving fraction at 50 ug/ml after 48 hrs by SRB assay relative to control; format: functional; summary of the method: as §3
HepG2 [25] = test: Cytotoxicity against human HepG2 cells assessed as surviving fraction at 25 ug/ml after 48 hrs by SRB assay relative to control; format: functional; summary of the method: as §3
HCT-116 [26] = test: Cytotoxicity against human HCT116 cells assessed as surviving fraction at 12.5 ug/ml after 48 hrs by SRB assay relative to control; format: functional; summary of the method: as §3
MCF7 [27] = test: Cytotoxicity against human MCF7 cells assessed as surviving fraction at 50 ug/ml after 48 hrs by SRB assay relative to control; format: functional; summary of the method: as §3
HeLa [28] = test: Cytotoxicity against human HeLa cells assessed as surviving fraction at 12.5 ug/ml after 48 hrs by SRB assay relative to control; format: functional; summary of the method: as §3
HCT-116 [29] = test: Cytotoxicity against human HCT116 cells assessed as surviving fraction at 25 ug/ml after 48 hrs by SRB assay relative to control; format: functional; summary of the method: as §3
HCT-116 [30] = test: Cytotoxicity against human HCT116 cells assessed as surviving fraction at 5 ug/ml after 48 hrs by SRB assay relative to control; format: functional; summary of the method: as §3
MCF7 [31] = test: Cytotoxicity against human MCF7 cells assessed as surviving fraction at 5 ug/ml after 48 hrs by SRB assay relative to control; format: functional; summary of the method: as §3
HEp-2 [32] = test: Cytotoxicity against human Hep2 cells assessed as surviving fraction at 25 ug/ml after 48 hrs by SRB assay relative to control; format: functional; summary of the method: as §3
HeLa [33] = test: Cytotoxicity against human HeLa cells assessed as surviving fraction at 5 ug/ml after 48 hrs by SRB assay relative to control; format: functional; summary of the method: as §3
HepG2 [34] = test: Cytotoxicity against human HepG2 cells assessed as surviving fraction at 50 ug/ml after 48 hrs by SRB assay relative to control; format: functional; summary of the method: as §3
HEp-2 [35] = test: Cytotoxicity against human Hep2 cells assessed as surviving fraction at 12.5 ug/ml after 48 hrs by SRB assay relative to control; format: functional; summary of the method: as §3
HCT-116 [36] = test: Cytotoxicity against human HCT116 cells after 48 hrs by SRB assay; format: functional, cell-based; conditions: HCT-116, 48 h; summary of the method: as §3
HEp-2 [37] = test: Cytotoxicity against human Hep2 cells assessed as surviving fraction at 50 ug/ml after 48 hrs by SRB assay relative to control; format: functional; summary of the method: as §3
HeLa [38] = test: Cytotoxicity against human HeLa cells after 48 hrs by SRB assay; format: functional, cell-based; summary of the method: as §3
MCF7 [39] = test: Cytotoxicity against human MCF7 cells after 48 hrs by SRB assay; format: functional, cell-based; conditions: MCF7, 48 h; summary of the method: as §3
HepG2 [40] = test: Cytotoxicity against human HepG2 cells assessed as surviving fraction at 5 ug/ml after 48 hrs by SRB assay relative to control; format: functional; summary of the method: as §3
HeLa [41] = test: Cytotoxicity against human HeLa cells assessed as surviving fraction at 25 ug/ml after 48 hrs by SRB assay relative to control; format: functional; summary of the method: as §3
HEp-2 [42] = test: Cytotoxicity against human Hep2 cells assessed as surviving fraction at 5 ug/ml after 48 hrs by SRB assay relative to control; format: functional; summary of the method: as §3
HepG2 [43] = test: Cytotoxicity against human HepG2 cells assessed as surviving fraction at 12.5 ug/ml after 48 hrs by SRB assay relative to control; format: functional; summary of the method: as §3
MCF7 [44] = test: Cytotoxicity against human MCF7 cells assessed as surviving fraction at 12.5 ug/ml after 48 hrs by SRB assay relative to control; format: functional; summary of the method: as §3

In the case of `N=C1C(=S)N(c2ccccc2)C(=O)N1Cc1ccccc1`, the MIC (Micrococcus luteus [1]) is reported as 32.3 µg/mL (≈ 109 µM), the MIC (Staphylococcus aureus [2]) is reported as 64.5 µg/mL (≈ 218 µM) and the zone of inhibition at 5000 µg/mL (Aspergillus flavus [3]) is reported as 17 mm. The MFC (Candida albicans [4]) was 64.5 µg/mL (≈ 218 µM), the MBC (Staphylococcus aureus [5]) was 64.5 µg/mL (≈ 218 µM) and the MBC (Escherichia coli [6]) was 16.1 µg/mL (≈ 54.5 µM). For the same compound, the zone of inhibition at 5000 µg/mL (Escherichia coli [7]) was 23.5 mm, the zone of inhibition at 5000 µg/mL (Candida albicans [8]) was 24 mm and the MBC (Micrococcus luteus [9]) was 32.3 µg/mL (≈ 109 µM). For the same compound, the MIC (Aspergillus flavus [10]) was 250 µg/mL (≈ 846 µM), the zone of inhibition at 5000 µg/mL (Staphylococcus aureus [11]) was 22 mm and the inhibition at 100 µg/mL [12] was 60%. It also gave an MIC (Escherichia coli [13]) of 16.1 µg/mL (≈ 54.5 µM), a zone of inhibition at 5000 µg/mL (Micrococcus luteus [14]) of 20 mm and a zone of inhibition at 5000 µg/mL (Bacillus subtilis [15]) of 21.5 mm. For the same compound, the MBC (Bacillus subtilis [16]) was 64.5 µg/mL (≈ 218 µM), the MIC (Candida albicans [17]) was 64.5 µg/mL (≈ 218 µM) and the MIC (Bacillus subtilis [18]) was 64.5 µg/mL (≈ 218 µM). It also gave an MFC (Aspergillus flavus [19]) of 250 µg/mL (≈ 846 µM).

With `COc1ccc(N2C(=N)C(=S)N(c3ccc(OC)cc3OC)C2=O)cc1` the Activity (HCT-116 [20]) was 0.29, the IC50 (HepG2 [21]) was 4.34 µg/mL (≈ 11.7 µM) and the Activity (MCF7 [22]) was 0.18. For the same compound, the IC50 (HEp-2 [23]) was 3.89 µg/mL (≈ 10.5 µM), the Activity (HeLa [24]) was 0.23 and the Activity (HepG2 [25]) was 0.19. The zone of inhibition at 5000 µg/mL (Aspergillus flavus [3]) was 17 mm, the Activity (HCT-116 [26]) was 0.26 and the Activity (MCF7 [27]) was 0.27. It also gave an Activity (HeLa [28]) of 0.16, an Activity (HCT-116 [29]) of 0.19 and an Activity (HCT-116 [30]) of 0.35. It also gave a zone of inhibition at 5000 µg/mL (Escherichia coli [7]) of 24.5 mm, a zone of inhibition at 5000 µg/mL (Candida albicans [8]) of 22 mm and an Activity (MCF7 [31]) of 0.25. For the same compound, the Activity (HEp-2 [32]) was 0.21, the Activity (HeLa [33]) was 0.21 and the Activity (HepG2 [34]) was 0.23. The Activity (HEp-2 [35]) was 0.2, the IC50 (HCT-116 [36]) was 3.73 µg/mL (≈ 10 µM) and the zone of inhibition at 5000 µg/mL (Staphylococcus aureus [11]) was 20 mm. For the same compound, the Activity (HEp-2 [37]) was 0.28, the inhibition at 100 µg/mL [12] was 80% and the IC50 (HeLa [38]) was 3.12 µg/mL (≈ 8.4 µM). The zone of inhibition at 5000 µg/mL (Micrococcus luteus [14]) was 24 mm, the IC50 (MCF7 [39]) was 3.28 µg/mL (≈ 8.83 µM) and the Activity (HepG2 [40]) was 0.42. The zone of inhibition at 5000 µg/mL (Bacillus subtilis [15]) was 20 mm, the Activity (HeLa [41]) was 0.17 and the Activity (HEp-2 [42]) was 0.36. For the same compound, the Activity (HepG2 [43]) was 0.28 and the Activity (MCF7 [44]) was 0.17.
